Source: ChEMBL document CHEMBL1152214, “Synthesis and immunostimulatory properties of the phosphorothioate analogues of cdiGMP” (Bioorg Med Chem Lett, 2008)
Active and inactive are the calls of the source. No cut-off for these calls is given here.

Assays:
Assay type in all cases: functional, organism-based
[1] = species on record: Mus musculus; assay: Induction of IL-5 secretion in C57BL/6 mouse
Procedure, shortened: (§1)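 Mice dosed by intranasal instillation and killed after 24 h; bronchoalveolar lavage collected five times with PBS plus 3 mM EDTA; lavage fluid measured for a panel of 21 chemokines and cytokines.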

[2] = species on record: Mus musculus; assay: Induction of IL-4 secretion in C57BL/6 mouse; procedure, shortened: as §1
[3] = species on record: Mus musculus; assay: Induction of IL-3 secretion in C57BL/6 mouse; procedure, shortened: as §1
[4] = species on record: Mus musculus; assay: Induction of IL-2 secretion in C57BL/6 mouse; procedure, shortened: as §1
[5] = species on record: Mus musculus; assay: Induction of IL-1alpha secretion in C57BL/6 mouse; procedure, shortened: as §1
[6] = species on record: Mus musculus; assay: Induction of IL-17 secretion in C57BL/6 mouse; procedure, shortened: as §1
[7] = species on record: Mus musculus; assay: Induction of IL-13 secretion in C57BL/6 mouse; procedure, shortened: as §1
[8] = species on record: Mus musculus; assay: Induction of IL-10 secretion in C57BL/6 mouse; procedure, shortened: as §1
[9] = species on record: Mus musculus; assay: Induction of IFN-gamma secretion in C57BL/6 mouse; procedure, shortened: as §1
[10] = species on record: Mus musculus; assay: Induction of GM-CSF secretion in C57BL/6 mouse; procedure, shortened: as §1
[11] = species on record: Mus musculus; assay: Induction of TNFalpha secretion in C57BL/6 mouse; procedure, shortened: as §1
[12] = species on record: Mus musculus; assay: Induction of RNATES secretion in C57BL/6 mouse; procedure, shortened: as §1
[13] = species on record: Mus musculus; assay: Induction of MIP-1beta secretion in C57BL/6 mouse; procedure, shortened: as §1
[14] = species on record: Mus musculus; assay: Induction of MCP-1 secretion in C57BL/6 mouse; procedure, shortened: as §1
[15] = species on record: Mus musculus; assay: Induction of KC secretion in C57BL/6 mouse; procedure, shortened: as §1
[16] = species on record: Mus musculus; assay: Induction of IL-6 secretion in C57BL/6 mouse; procedure, shortened: as §1
[17] = species on record: Mus musculus; assay: Induction of IL1-beta secretion in C57BL/6 mouse; procedure, shortened: as §1
[18] = species on record: Mus musculus; assay: Induction of IL-12(p40) secretion in C57BL/6 mouse; procedure, shortened: as §1
[19] = species on record: Mus musculus; assay: Immunostimulatory activity in C57BL/6 mouse assessed as recruitment of inflammatory cells into bronchoalveolar spaces; details: Lung
Procedure, shortened: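 Compound given to mice by intranasal instillation; animals killed 24 h later and lungs lavaged five times with PBS containing 3 mM EDTA; total and differential inflammatory cell counts determined in the bronchoalveolar lavage.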

[20] = species on record: Mus musculus; assay: Induction of IL-9 secretion in C57BL/6 mouse; procedure, shortened: as §1
[21] = species on record: Mus musculus; assay: Induction of VEGF secretion in C57BL/6 mouse; procedure, shortened: as §1

For `Nc1nc2ncn([C@@H]3O[C@@H]4COP(=O)(O)O[C@@H]5[C@H](O)[C@@H](n6cnc7nc(N)[nH]c(=O)c76)O[C@H]5COP(=O)(O)O[C@H]4[C@H]3O)c2c(=O)[nH]1`, the Activity [1] was “inactive”, the Activity [2] was “inactive” and the Activity [3] was “inactive”. For the same compound, the Activity [4] was “inactive”, the Activity [5] was “inactive” and the Activity [6] was “inactive”. For the same compound, the Activity [7] was “inactive”, the Activity [8] was “inactive” and the Activity [9] was “inactive”. The Activity [10] was “inactive”, the Activity [11] was “Dose-dependent effect” and the Activity [12] was “Dose-dependent effect”. The Activity [13] was “Dose-dependent effect”, the Activity [14] was “Dose-dependent effect” and the Activity [15] was “Dose-dependent effect”. For the same compound, the Activity [16] was “Dose-dependent effect”, the Activity [17] was “Dose-dependent effect” and the Activity [18] was “Dose-dependent effect”. For the same compound, the Activity [19] was “Dose-dependent effect”, the Activity [20] was “inactive” and the Activity [21] was “inactive”.
